ChEMBL document CHEMBL4368912, “Discovery and Development of N-[4-(1-Cyclobutylpiperidin-4-yloxy)phenyl]-2-(morpholin-4-yl)acetamide Dihydrochloride (SUVN-G3031): A Novel, Potent, Selective, and Orally Active Histamine H3 Receptor Inverse Agonist with Robust Wake-Promoting Activity” (J Med Chem, 2019)
Calls of active or inactive are those of the source. The calls are words filed in the database; no cut-off is given here.

Experiments:
[1] = Mutagenicity in Salmonella typhimurium TA1535 in presence of metabolic activation by Ames test; type: toxicity; conditions: salmonella enterica subsp. enterica serovar typhimurium
Rattus norvegicus = experiment: Induction of wake promoting activity in orexin-B-saporin lesioned Wistar rat assessed as decrease in REM sleep time at 10 to 30 mg/kg, po dosed 15 mins before start of dark phase; type: functional, organism-based
Outline: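 Rats carried epidural frontal-cortex EEG screws, nuchal EMG leads, and bilateral lateral hypothalamic orexin-B-saporin (490 ng/0.8 µl). After at least 3 weeks' recovery, they were dosed 15 min before lights-off in a crossover design with a 1-week washout. Wake, NREM and REM time was totalled over 3 h. DREM was scored as REM after ≥60 s wake. Dunnett's test was used.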

[2] = Fraction unbound in dog plasma at 1 uM by equilibrium dialysis; type: ADME, cell-free, Canis lupus familiaris
Outline: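 Rapid equilibrium dialysis of fresh rat, dog or human plasma at a compound concentration of 1.0 µM. Unbound fraction reported as a percentage.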

Cytochrome P450 2C8 = target: T1, Cytochrome P450 2C8 (Homo sapiens, UniProt P10632); experiment: Inhibition of CYP2C8 (unknown origin); type: ADME
T1 sequence (P10632 whole entry): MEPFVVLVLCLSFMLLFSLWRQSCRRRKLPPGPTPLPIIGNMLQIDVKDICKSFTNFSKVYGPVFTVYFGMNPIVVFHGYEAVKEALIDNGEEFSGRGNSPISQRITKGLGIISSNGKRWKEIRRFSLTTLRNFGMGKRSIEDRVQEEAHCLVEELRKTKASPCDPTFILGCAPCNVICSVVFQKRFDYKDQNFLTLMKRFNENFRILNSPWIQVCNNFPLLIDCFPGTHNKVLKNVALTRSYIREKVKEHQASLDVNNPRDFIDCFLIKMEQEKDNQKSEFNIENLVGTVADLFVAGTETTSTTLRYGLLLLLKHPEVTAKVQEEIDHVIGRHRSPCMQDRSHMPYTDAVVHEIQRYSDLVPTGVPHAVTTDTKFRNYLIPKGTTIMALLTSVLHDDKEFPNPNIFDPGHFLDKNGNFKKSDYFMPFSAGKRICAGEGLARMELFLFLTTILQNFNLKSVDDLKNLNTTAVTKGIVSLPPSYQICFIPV

[3] = Toxicity in Wistar rat up to 100 mg/kg, po by Irwin's test; type: organism-based; conditions: in vivo
Outline: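 CNS safety was screened with a modified Irwin's test at oral doses up to 100 mg/kg.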

[4] = Mutagenicity in Salmonella typhimurium TA98 in absence of metabolic activation by Ames test; type: toxicity; conditions: salmonella enterica subsp. enterica serovar typhimurium
CHO-K1 [5] = experiment: Induction of phospholipidosis in CHOK1 cells up to 300 uM incubated for 24 hrs by fluorescent-labeled phospholipid probe NBD-PE based fluorescence assay; type: cell-based, Cricetulus griseus; conditions: chinese hamster, cho-k1, 24 h
CHO-K1 [6] = experiment: Cytotoxicity in CHOK1 cells up to 300 uM incubated for 24 hrs by MTT assay; type: cell-based, Cricetulus griseus; conditions: chinese hamster, cho-k1, 24 h
Bone marrow cell = experiment: Clastogenic activity in micronucleus of mouse bone marrow cells; type: toxicity, cell-based
[7] = Volume of distribution at steady state in Wistar rat at 3 mg/kg, po or 1 mg/kg, iv by LC-MS/MS analysis; type: ADME, organism-based; conditions: Wistar, in vivo, read-out: Vdss
Outline: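 Fasted male Wistar rats were dosed orally and intravenously, with water for injection as the vehicle for both routes, at dosing volumes of 10 mL/kg p.o. and 2 mL/kg i.v.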

[8] = Mutagenicity in Salmonella typhimurium TA100 in absence of metabolic activation by Ames test; type: toxicity; conditions: salmonella enterica subsp. enterica serovar typhimurium
Outline: (§1)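 Reverse-mutation test in Salmonella typhimurium TA1537, TA1535, TA98 and TA100 and in E. coli WP2 uvrA, run with and without metabolic activation.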

[9] = Mutagenicity in Salmonella typhimurium TA100 in presence of metabolic activation by Ames test; type: toxicity; conditions: salmonella enterica subsp. enterica serovar typhimurium; outline: as §1

## Cl.Cl.O=C(CN1CCOCC1)Nc1ccc(OC2CCN(C3CCC3)CC2)cc1
[1]
  Activity: Non-Toxic
Rattus norvegicus
  Activity: Active
[2]
  fraction unbound at 1 µM: 0.52
Cytochrome P450 2C8
  IC50: > 45 µM
[3]
  Activity: Non-Toxic
[4]
  Activity: Non-Toxic
CHO-K1 [5]
  Activity: Non-Toxic
CHO-K1 [6]
  Activity: Non-Toxic
Bone marrow cell
  Activity: Non-Toxic
[7]
  Vd: 5 L/kg
[8]
  Activity: Non-Toxic
[9]
  Activity: Non-Toxic
